# Experiments:
# Cholinesterase = Cholinesterase (Equus caballus, UniProt P81908); assay: Inhibition of horse serum butyrylcholinesterase by Ellman's method
# Outline: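 Spectrophotometric Ellman assay using horse serum BChE, run alongside a parallel electric eel AChE assay. Inhibition reported as IC50 in µM.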
# [1] = Cytotoxicity against human BJ cells assessed as decrease in cell viability after 24 hrs by MTT assay; assay type: toxicity, cell-based
# Outline: (§1)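 A549 cells were kept in RPMI and BJ fibroblasts in EMEM, each with 10% FBS and 1% penicillin/streptomycin at 37℃ and 5% CO2. MTT was added at 0.5 mg/mL final for 3 h, formazan was dissolved in DMSO and read at 540 nm. Survival is expressed as % of the 0.1% DMSO control, and IC50 was derived from it.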
# [2] = Antioxidant activity assessed as ABTS radical scavenging activity by spectrophotometric analysis; assay type: functional
# Outline: (§2)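 Spectrophotometric radical-scavenging or β-carotene bleaching test, with DMSO as negative control and BHT and α-tocopherol as positive controls. The value is reported as IC50 in µM.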
# [3] = Antioxidant activity assessed as cupric reducing capacity after 1 hr by spectrophotometric analysis; assay type: functional
# Acetylcholinesterase = Acetylcholinesterase (Electrophorus electricus, UniProt O42275); assay: Inhibition of electric eel acetylcholinesterase using acetylthiocholine iodide as substrate by Ellman's method
# [4] = Antioxidant activity assessed as DPPH free radical scavenging activity after 2 hrs by spectrophotometric analysis; assay type: functional; outline: as §2
# [5] = Antioxidant activity assessed as inhibition of beta carotene/ linoleic acid peroxidation after 120 mins by spectrophotometric analysis; assay type: functional; outline: as §2
# [6] = Cytotoxicity against human A549 cells assessed as decrease in cell viability after 24 hrs by MTT assay; assay type: functional, cell-based; conditions: A549, 24 h; outline: as §1
# Cholinesterase, sequence (P81908 whole entry): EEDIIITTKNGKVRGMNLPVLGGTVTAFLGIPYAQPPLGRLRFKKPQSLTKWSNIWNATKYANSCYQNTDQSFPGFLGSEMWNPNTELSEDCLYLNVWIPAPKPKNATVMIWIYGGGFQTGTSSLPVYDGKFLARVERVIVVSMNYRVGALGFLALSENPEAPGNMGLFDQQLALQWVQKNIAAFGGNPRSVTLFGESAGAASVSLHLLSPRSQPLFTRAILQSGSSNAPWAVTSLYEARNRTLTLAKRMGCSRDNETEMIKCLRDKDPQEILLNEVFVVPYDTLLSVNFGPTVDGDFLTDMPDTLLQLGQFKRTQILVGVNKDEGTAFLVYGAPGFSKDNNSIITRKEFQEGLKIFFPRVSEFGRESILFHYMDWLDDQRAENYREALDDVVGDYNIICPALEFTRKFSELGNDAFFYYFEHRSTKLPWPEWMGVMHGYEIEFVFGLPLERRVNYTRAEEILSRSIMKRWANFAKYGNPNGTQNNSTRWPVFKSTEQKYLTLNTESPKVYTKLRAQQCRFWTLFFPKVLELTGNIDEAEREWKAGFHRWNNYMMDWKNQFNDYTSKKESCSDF
# Acetylcholinesterase, sequence (O42275 whole entry): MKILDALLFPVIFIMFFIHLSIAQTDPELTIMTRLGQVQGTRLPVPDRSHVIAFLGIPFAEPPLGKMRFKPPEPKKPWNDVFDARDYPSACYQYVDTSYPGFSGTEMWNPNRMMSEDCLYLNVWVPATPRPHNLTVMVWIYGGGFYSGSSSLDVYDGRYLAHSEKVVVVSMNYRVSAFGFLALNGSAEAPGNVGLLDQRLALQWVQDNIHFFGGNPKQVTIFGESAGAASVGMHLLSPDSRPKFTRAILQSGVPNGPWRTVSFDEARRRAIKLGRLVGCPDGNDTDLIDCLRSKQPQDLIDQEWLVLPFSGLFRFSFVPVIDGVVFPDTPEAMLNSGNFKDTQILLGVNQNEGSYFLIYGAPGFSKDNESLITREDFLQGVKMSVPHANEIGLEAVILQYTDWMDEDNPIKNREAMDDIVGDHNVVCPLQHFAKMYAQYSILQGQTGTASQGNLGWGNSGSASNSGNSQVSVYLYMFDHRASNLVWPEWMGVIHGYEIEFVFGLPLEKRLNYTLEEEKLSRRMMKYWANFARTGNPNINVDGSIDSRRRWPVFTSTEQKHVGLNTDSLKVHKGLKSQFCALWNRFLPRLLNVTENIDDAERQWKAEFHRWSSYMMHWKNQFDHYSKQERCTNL
Structure (SMILES),IC50 (Cholinesterase) [µM],IC50 at 24 h [1] [µM],IC50 [2] [µM],A0.5 [3] [µM],IC50 (Acetylcholinesterase) [µM],IC50 [4] [µM],IC50 [5] [µM],IC50 [6] [µM]
O=C(NN=C1CC(c2ccccc2)NC(c2ccccc2)C1)c1ccc(F)cc1 (configuration not stated),72.8,> 400,83.7,59.6,91.1,66,56.6,> 400
Cc1cc(C(C)(C)C)c(O)c(C(C)(C)C)c1 [BUTYLATED HYDROXYTOLUENE],,,2.91,3.8,,55,2.34,
CCOC(=O)N1CCC(=NNC(=O)c2ccc(OC)cc2)CC1,82.2,,38.3,36.9,101,85.4,,> 400
O=[N+]([O-])c1ccc(NN=C2CC(c3ccccc3)NC(c3ccccc3)C2)c([N+](=O)[O-])c1 (configuration not stated),,> 400,19.2,29.2,,20,28.2,> 400
Cc1ccc(C(=O)NN=C2CC(c3ccccc3)NC(c3ccccc3)C2)cc1 (configuration not stated),50.1,> 400,64.1,50.6,74.9,53.3,69,> 400
CCOC(=O)N1CCC(=NNC(=O)c2ccc(F)cc2C(F)(F)F)CC1,99.6,> 400,41.9,25.6,124,86.8,68.2,> 400
CCOC(=O)N1CCC(=NNC(=O)c2ccc([N+](=O)[O-])cc2)CC1,156,> 400,10.9,13.3,125,51.7,40.2,> 400
CCOC(=O)N1CCC(=NNC(=O)c2ccc(Cl)cc2)CC1,69.5,> 400,63.9,23.5,81.8,59,72.3,> 400
O=C(NN=C1CC(c2ccccc2)NC(c2ccccc2)C1)c1ccccc1 (configuration not stated),66,> 400,238,45.4,99.7,42,41.9,> 400
CCOC(=O)N1CCC(=NNC(=O)c2ccc(C)cc2)CC1,76.9,> 400,28.1,11.1,94.8,75.5,52.5,> 400
Cc1c(C)c2c(c(C)c1O)CC[C@@](C)(CCC[C@H](C)CCC[C@H](C)CCCC(C)C)O2 [ALPHA-TOCOPHEROL],,,4.87,40.5,,12.3,4.5,
O=C(NN=C1CC(c2ccccc2)NC(c2ccccc2)C1)c1ccc(C(F)(F)F)cc1F (configuration not stated),117,> 400,63.5,85.2,90.1,70.2,41.1,> 400
COc1ccc(C(=O)NN=C2CC(c3ccccc3)NC(c3ccccc3)C2)cc1 (configuration not stated),110,> 400,27.9,77.7,92.2,75.8,34.5,> 400
O=C(NN=C1CC(c2ccccc2)NC(c2ccccc2)C1)c1ccc([N+](=O)[O-])cc1 (configuration not stated),86.8,> 400,170,17.8,63.9,88.1,45.2,> 400
O=C(NN=C1CC(c2ccccc2)NC(c2ccccc2)C1)c1ccc(Cl)cc1 (configuration not stated),35.3,> 400,67.9,49.8,41.2,96.7,43.6,> 400
CCOC(=O)N1CCC(=NNC(=O)c2ccc(F)cc2)CC1,113,> 400,39.2,4.16,128,74.8,65.5,> 400
O=C(NN=C1CC(c2ccccc2)NC(c2ccccc2)C1)c1ccc(F)cc1C(F)(F)F (configuration not stated),52.4,> 400,88.5,88.2,49.5,88.3,115,> 400
CCOC(=O)N1CCC(=NNC(=O)c2ccc(C(F)(F)F)cc2)CC1,91.6,> 400,23.5,51.4,136,33.8,49.3,
CCOC(=O)N1CCC(=NNC(=O)c2ccc(C(F)(F)F)cc2F)CC1,95.1,> 400,59.5,27.3,123,86,77.4,> 400
O=C(NN=C1CC(c2ccccc2)NC(c2ccccc2)C1)c1ccc(C(F)(F)F)cc1 (configuration not stated),99.1,> 400,153,92.1,84.4,65,55.3,> 400
